Test: Toxicity liver stage against HepG2, at 10uM
Type: cell-based
Parameters: test concentration 10 uM, cell line HepG2-A16-CD81EGFP
Conditions: human, HepG2-A16-CD81EGFP cells; read-out: INHIBITION
How it was run: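 Uninfected HepG2-A16-CD81EGFP cells, 3 × 10^3 per well, 1536-well, plated on prespotted compound at 10 μM final, parasite-free screening media added to match infected plates; puromycin 10 μM positive, DMSO 0.5% negative; run in parallel with 48 h PbLuc assay at 37 °C, 5% CO2; viability by CellTiter-Glo luminescence, normalized to controls.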

Compound | cytotoxicity at 10 µM
Cc1cc(S(C)(=O)=O)c(C)c(S(=O)(=O)N2CCCC(C)C2)c1 (centres undefined) | 22.6%
Cc1noc(C)c1CNC(C(=O)N1CCOCC1)C(C)C (centres undefined) | 4.55%
COc1ccc2cnn(CC(=O)NC3CCCC3)c(=O)c2c1OC | -2.86%
Cc1cc(-c2cnn(CCNC(=O)Cc3ccccn3)c2C2CC2)on1 | 2.8%
CC(C)c1ncc(CNC2(c3ccc(Cl)cc3)CC2)cn1 | -32.3%
Cc1nc(C2CCCN2CCCS(=O)(=O)N(C)C)no1 (centres undefined) | -4.69%
CCS(=O)(=O)N1CCCCC1c1nc(C(C)C)no1 (centres undefined) | 13.6%
O=C1C(NCc2nnc3n2CCCC3)CCCN1c1cccc(F)c1 (centres undefined) | -9.68%
Cc1cc(C)c(C(=O)N2CCc3c(ncn3CCc3ccccc3)C2)[nH]1 | 7.13%
Cc1ccc([C@@H]2CN(S(=O)(=O)N3CCC(C)CC3)C[C@H]2N(C)C)cc1 | -3.59%
CN(CCCC1CCCC1)C(=O)c1cc(CN2CCC(O)CC2)on1 | 5.21%
CC(C)OCCN1CCN(C(=O)c2cccc(CC#N)c2)CC1 | 0.119%
Cc1cnn(CC2CCCN2Cc2noc(C)n2)c1 (centres undefined) | 0.742%
CC[C@H]1CN2CC[C@H]1C[C@@H]2CNCc1ccc(OC)cc1 | -1.19%
CN(C)c1nc2sc(C(=O)N3CCNC(=O)CC3)cc2s1 | -10.1%
CNC(=O)NC(C)c1c(F)cccc1Cl (centres undefined) | -6.2%
CC(C)(CO)Nc1cc(-c2ccccc2)ncn1 | -7.8%
O=C(NCCCN1CCOCC1)c1cc(-c2ccc3c(c2)CCO3)n[nH]1 | -3.73%
Cc1ccc(C)c(CC(=O)Nc2cccc(C(=O)N(C)C)n2)c1 | -6.56%
Cc1cc(CN(C)C(=O)NCC(C)N2CCc3ccccc32)no1 (centres undefined) | -5.43%
CC1CN(C)c2ccccc2CN1C(=O)NCc1ccon1 (centres undefined) | 7.36%
Cc1ncc(CN2CCC(c3nc4cc(Cl)ccc4o3)CC2)s1 | 51.7%

Compound | cytotoxicity at 10 µM
COCC1Cn2nnc(-c3cnn(C)c3)c2CN1Cc1ccco1 (centres undefined) | -9.44%
Cc1ncn(-c2cc(N3CCN(S(C)(=O)=O)CC3)ncn2)c1C | 6.23%
CCC(=O)NC1CCCN(Cc2ccc(-n3ccnc3)cc2)C1 (centres undefined) | -47.8%
COc1ccc(-c2noc(CN3CCOCC3C)n2)cc1OC (centres undefined) | -7.3%
O=C(C1CCOCC1)N1CCC2(CC1)CN(c1ccsc1)C(=O)CO2 | -63.4%
COc1ccnc(N2CCN(C(=O)c3cscn3)CC2)n1 | 0.883%
O=C(COCc1ccccc1)N1CCN(c2ccc(Cl)cn2)CC1 | -5.98%
CN(C)c1cccc(C2CCN(C3COCC3O)CC2)n1 (centres undefined) | -13.9%
CC(C)CN1CCC2(C=C(C(=O)N3CCCC3)c3ccccc32)CC1 | -3.12%
CCN(CC)S(=O)(=O)CCNC(=O)c1cc2cccc(F)c2o1 | -3.12%
CC(=O)c1cc(CC(=O)N2CCN(S(=O)(=O)c3ccccc3)CC2)cs1 | -0.943%
COC(=O)CCN1CCC(NC(=O)OC(C)(C)C)CC1 | 14.7%
CCN1CCN(C(=O)c2cnn(-c3ccccc3Cl)c2)CC1 | -11.5%
CC(=O)N1CCN(CCNS(=O)(=O)c2cccc(F)c2)CC1 | 6.99%
Cc1cc2n(n1)[C@@H](C(F)(F)F)C[C@@H](C1CCCN(C(=O)C(C)C)C1)N2 (some centres undefined) | -22.1%
CC(=O)N1CC2(CCN(C(=O)c3cccc4[nH]ccc34)CC2)C1 | -138%
Cc1cnccc1Cn1ccnc1C1CCOC1 (centres undefined) | -2.53%
Cc1ccc(CN2CC[C@H]3[C@H]2CC(=O)N3c2ccsc2)o1 | 1.12%
CCC(CC)C(CNC(=O)Nc1cc(C)nn1C)N1CCOCC1 (centres undefined) | 1.74%
CCCc1cc(NC2CCc3ncnn3C2)n2ncnc2n1 (centres undefined) | -4.17%
Cc1cc(CNC(=O)NC(C)c2ccccc2)no1 (centres undefined) | 10.4%
CCOc1ccc2ccccc2c1CNCC1CCS(=O)(=O)C1 (centres undefined) | -3.4%

Compound | cytotoxicity at 10 µM
O=C(NCc1ccon1)Nc1cc(F)ccc1N1CCCCC1 | 12.7%
CC(C)=CCN1C(=O)[C@@H]2CC[C@H]1CN(Cc1cccnc1N)C2 | 12.3%
Cc1nc(-c2cc(C(=O)NC(C)(C(=O)O)C(C)C)co2)cs1 (centres undefined) | 1.84%
COC1CCN(C(=O)Cc2csc(-c3ccc(F)cc3)n2)CC1 | -6.16%
COc1ccnc(C(=O)N2CCCC(c3noc(C)n3)C2)c1 (centres undefined) | -4.64%
COCCN1C(=O)CCC12CCN(c1ncc(F)cn1)CC2 | 0.632%
COC(=O)c1ccc(NC(C)c2ccc3c(c2)NC(=O)CO3)nn1 (centres undefined) | -4.75%
Cc1cn(CC(=O)Nc2cc(C(C)(C)C)nn2C)cn1 | 0.79%
Cn1cnnc1C1CCCN(C(=O)c2cc(Cl)c(Cl)n2C)C1 (centres undefined) | -4.9%
CCOC(=O)[C@]12CCCN(Cc3ccsc3)C[C@H]1CN(CCOC)C2 | -127%
Cc1ccc(CN2C[C@@H]3COC[C@H](NS(C)(=O)=O)[C@@H]3C2)o1 | 0.415%
C[C@@H]1C(=O)NC[C@H]2CN(Cc3ccsc3)C[C@H]21 | 4.22%
COCC(=O)Nc1ccc2c(c1)CN(C(=O)c1ccco1)CC2 | 7.58%
Cn1cc(C(=O)N2CCCC(CN3CCCC3=O)C2)cn1 (centres undefined) | -12.6%
O=C(c1cncc(F)c1)N1CCC(c2ncc[nH]2)CC1 | -1.39%
CC(C)c1ccc(OCCC(=O)NCCC(=O)N(C)C)cc1 | -4.37%
C/C=C(\C)CN1C[C@H](NC(=O)CN2CCCC2=O)[C@@H](c2ccc(C)o2)C1 | 10.8%
Cc1cc(C(=O)N2CCC3(CC2)CN(CCN(C)C)C(=O)O3)nc(C)n1 | 2.92%
CN(C)c1nc(N)nc(CN2CCCC(c3ccccc3)CC2)n1 (centres undefined) | 5.47%
COc1ccc(C[C@H]2CN(C(=O)CS(C)(=O)=O)CC[C@H]2OC)cc1 | 2.64%
O=C(O)CC(NC(=O)CCCc1cccs1)c1ccc(F)cc1 (centres undefined) | -2.99%
Cn1cccc1C(=O)NC1(C(=O)NCC2CC2)CCCC1 | -3.29%

Compound | cytotoxicity at 10 µM
O=C(CC1CC1)N1C[C@H]2CN(CC3CC3)C(=O)[C@H]2C1 | 3.91%
COc1ccc(NC(=O)c2cnc(C3CCN(C)CC3)nc2C)cc1 | -1.46%
CCC1(CC)CC(=O)N(CC(O)c2cccc(Br)c2)C1=O (centres undefined) | 3.89%
COc1cc(N2CCC3(CCN(Cc4cccnc4)C3=O)C2)ncn1 (centres undefined) | -107%
Cc1cc(F)ccc1S(=O)(=O)NCC(O)c1cccn1C (centres undefined) | -5.62%
CCC(CO)N(Cc1ccccn1)C(=O)c1ccc(=O)[nH]c1 (centres undefined) | -0.65%
CCn1cnnc1CN(C)C(=O)c1cc(COc2cccc(F)c2)[nH]n1 | 12.3%
O=C(CN1CCC(c2nnc(C(F)(F)F)o2)CC1)NCc1ccccc1 | 2.51%
CCCC(O)CN1CCC(=O)N(C)Cc2cc(F)ccc21 (centres undefined) | -124%
Cc1cccc(N2CCC(N3CCCC4(CN(C)C(=O)O4)C3)CC2)c1C (centres undefined) | -12.8%
N#Cc1ccc(SCCC(=O)Nc2ccc(CC(N)=O)cc2)cc1 | -5.25%
c1cncc(O[C@H]2COCCN(C3CCC3)C2)c1 | 0.514%
c1cnn([C@@H]2CN(Cc3nccs3)[C@@H]3CCCO[C@@H]32)c1 | 9.07%
COc1cc(I)c(Cl)cc1C(=O)N(C)C | 11%
COc1cccc(C(=O)N(C)C(C)c2c(C)n[nH]c2C)c1OC (centres undefined) | -2.8%
CC(=O)N(Cc1ncc(C)o1)C1CCN(Cc2noc(C)n2)C1 (centres undefined) | 0%
Cn1ncc2c1C(COCC1CC1)CN(Cc1ccsc1)C2 (centres undefined) | -1.11%
O=C(Cc1noc(C(=O)NCC2CC2)n1)Nc1cccc(C(F)(F)F)c1 | 8.13%
CN(C)C(=O)NCc1cc2n(n1)CCN(CC1[C@H]3CNC[C@@H]13)C2 (some centres undefined) | -27.7%
Cc1noc(-c2ccc(N3CCN(Cc4nccn4C)CC3)nc2)n1 | 3.19%
O=C(Cc1c[nH]c2ccccc12)N1CCC(Nc2cccnc2)CC1 | -26.6%
CC(Oc1ccccc1)C(=O)N1CCCN(Cc2cscn2)CC1 (centres undefined) | -3.92%

Compound | cytotoxicity at 10 µM
Cc1ccc(C2(O)CCN(C(=O)c3ccc(S(N)(=O)=O)cc3)CC2)nc1 | -2.13%
Cc1cc(C2CCCN(C(=O)Cc3csc(C(C)C)n3)C2)n[nH]1 (centres undefined) | -7.27%
O=S1(=O)NCC2(CCN(Cc3ccncc3)CC2)Oc2ncccc21 | 5.97%
COc1ccc(C2CCCN2C(=O)NCCCn2ccnc2)cc1 (centres undefined) | -13.4%
Cn1ncc2c(N[C@@H]3C[C@H]4CC[C@@H]3C4)nc(-c3ccncc3)nc21 | 5.89%
Cc1cccc(NC(=O)NCC2(N3CCOCC3)CCSC2)c1 (centres undefined) | 5.02%
Cc1n[nH]c(C)c1CCN(C)c1ccc(-c2nc(C3CC3)no2)cn1 | 2.08%
Clc1ccc(C2(NCc3noc(C4CC4)n3)CCC2)cc1 | 5.04%
NC(=O)c1ccc(NC2CCOC3(CCCC3)C2)nn1 (centres undefined) | -3.13%
c1cnc2ccc(C[C@@H]3CC[C@H](CN4CCCOCC4)O3)cc2c1 | -1.6%
CS(=O)(=O)N1CC[C@H]2O[C@H](C(=O)NCCc3ccncc3)CC[C@H]21 | 4.41%
COc1ccccc1OC1CCN(Cc2ccc(N(C)C)nc2)CC1 | -11.8%
Cc1ncc(C)c(N2CCC(Cc3ccc(Cl)cc3)(C(=O)O)CC2)n1 | -6.28%
COc1cc(Oc2ccc(C#N)cn2)ccc1CN1CCCC1 | 32.2%
O=C(Cc1cccc2cccnc12)N1CCCN(c2cccnn2)CC1 | -5.1%
O=c1c2sccc2nc2n1CCN(Cc1ccsc1)CC2 | -25.4%
COCC(=O)Nc1ccc([C@@H](O)[C@H]2COCC(=O)N2C)cc1 | 10.3%
CCn1c(C2CCNCC2)nn(Cc2ccc(C(=O)NC)o2)c1=O | 6.8%
CS(=O)(=O)N1CCCN(C(=O)c2ccc(Cn3ccccc3=O)o2)CC1 | -3.41%
CCc1nnc2n1CCN(Cc1ncc(-c3ccc(F)cc3)o1)C2 | -9.42%
CCCc1nnsc1C(=O)NCC1CCN(c2ncccn2)CC1 | 10.6%

Reference: ChEMBL document CHEMBL4513216, “Probing the Open Global Health Chemical Diversity Library for Multistage-Active Starting Points for Next-Generation Antimalarials” (ACS Infect Dis, 2020)
